Test results: ChEMBL document CHEMBL4428035, “Urea derivates of ursolic, oleanolic and maslinic acid induce apoptosis and are selective cytotoxic for several human tumor cell lines” (Eur J Med Chem, 2016)
Activity calls are given as the source filed them. No cut-off for these calls is given here.

How the values were obtained:
A2780 [1] = assay: Cell cycle arrest in human A2780 cells assessed as increase in S phase at 10 uM after 24 hrs by FACS analysis; format: functional, cell-based
Procedure, shortened: (§1)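 Living A2780 cells treated with 10 µM test agent for 24 h and 48 h, then examined for cell-cycle distribution by FACS. Phase populations (Sub-G1, G1/G0, S, G2/M) were quantified by model fitting and expressed as arithmetic means of the population distribution (%).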

MCF7 = assay: Cytotoxicity against human MCF7 cells assessed as reduction in cell proliferation after 96 hrs by sulforhodamine B assay; format: functional, cell-based; conditions: MCF7, 96 h
A2780 [2] = assay: Cell cycle arrest in human A2780 cells assessed as decrease in G2/M phase at 10 uM after 24 hrs by FACS analysis; format: functional, cell-based; procedure, shortened: as §1
A2780 [3] = assay: Cell cycle arrest in human A2780 cells assessed as decrease in G1/G0 phase at 10 uM after 24 hrs by FACS analysis; format: functional, cell-based; procedure, shortened: as §1
NIH3T3 = assay: Cytotoxicity against mouse NIH/3T3 cells assessed as reduction in cell proliferation after 96 hrs by sulforhodamine B assay; format: ADME, cell-based; conditions: NIH3T3, 96 h
HT-29 = assay: Cytotoxicity against human HT-29 cells assessed as reduction in cell proliferation after 96 hrs by sulforhodamine B assay; format: functional, cell-based; conditions: HT-29, 96 h
A2780 [4] = assay: Cell cycle arrest in human A2780 cells assessed as decrease in G1/G0 phase at 10 uM after 48 hrs by FACS analysis; format: functional, cell-based; procedure, shortened: as §1
SW-1736 = assay: Cytotoxicity against human SW1736 cells assessed as reduction in cell proliferation after 96 hrs by sulforhodamine B assay; format: functional, cell-based; conditions: SW-1736, 96 h
518A2 = assay: Cytotoxicity against human 518A2 cells assessed as reduction in cell proliferation after 96 hrs by sulforhodamine B assay; format: functional, cell-based; conditions: 518A2, 96 h
A2780 [5] = assay: Induction of apoptosis in human A2780 cells assessed as necrotic cells at 10 uM after 24 hrs by Annexin V/propidium iodide staining based flow cytometry relative to control; format: functional
Procedure, shortened: (§2)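 Annexin V/propidium iodide staining of A2780 cells exposed to 10 µM compound for 24 h and 48 h, read by flow cytometry. Viable, apoptotic, necrotic and secondary-necrotic fractions were reported as relative changes versus untreated control (%).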

A2780 [6] = assay: Cell cycle arrest in human A2780 cells assessed as increase in subG1 phase at 10 uM after 48 hrs by FACS analysis; format: functional, cell-based; procedure, shortened: as §1
A2780 [7] = assay: Cell cycle arrest in human A2780 cells assessed as decrease in S phase at 10 uM after 48 hrs by FACS analysis; format: functional, cell-based; procedure, shortened: as §1
A2780 [8] = assay: Induction of apoptosis in human A2780 cells assessed as viable cells at 10 uM after 24 hrs by Annexin V/propidium iodide staining based flow cytometry relative to control; format: functional; conditions: A2780, 24 h, read-out: Activity; procedure, shortened: as §2
A2780 [9] = assay: Induction of apoptosis in human A2780 cells assessed as secondary necrotic cells at 10 uM after 24 hrs by Annexin V/propidium iodide staining based flow cytometry relative to control; format: functional; procedure, shortened: as §2
A2780 [10] = assay: Induction of apoptosis in human A2780 cells assessed as apoptotic cells at 10 uM after 24 hrs by Annexin V/propidium iodide staining based flow cytometry relative to control; format: functional; procedure, shortened: as §2
A2780 [11] = assay: Induction of apoptosis in human A2780 cells assessed as caspase-3 activation up to 72 hrs by flow cytometry; format: functional, cell-based
Procedure, shortened: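 Caspase activation in A2780 cells was measured by flow cytometry after 24, 48 and 72 h of treatment.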

A2780 [12] = assay: Cytotoxicity against human A2780 cells assessed as reduction in cell proliferation after 96 hrs by sulforhodamine B assay; format: functional, cell-based; conditions: A2780, 96 h
A549 = assay: Cytotoxicity against human A549 cells assessed as reduction in cell proliferation after 96 hrs by sulforhodamine B assay; format: functional, cell-based; conditions: A549, 96 h
[13] = Selectivity index, ratio of EC50 for mouse NIH/3T3 cells to EC50 for human A549 cells; conditions: NIH/3T3 cells versus A549 cells
[14] = Selectivity index, ratio of EC50 for mouse NIH/3T3 cells to EC50 for human 518A2 cells
[15] = Selectivity index, ratio of EC50 for mouse NIH/3T3 cells to EC50 for human MCF7 cells; conditions: NIH/3T3 cells versus MCF7 cells
[16] = Selectivity index, ratio of EC50 for mouse NIH/3T3 cells to EC50 for human SW1736 cells
[17] = Selectivity index, ratio of EC50 for mouse NIH/3T3 cells to EC50 for human HT-29 cells; conditions: NIH/3T3 cells versus HT-29 cells
[18] = Selectivity index, ratio of EC50 for mouse NIH/3T3 cells to EC50 for human FADU cells
[19] = Selectivity index, ratio of EC50 for mouse NIH/3T3 cells to EC50 for human A2780 cells; conditions: NIH/3T3 cells versus A2780 cells
FaDu = assay: Cytotoxicity against human FADU cells assessed as reduction in cell proliferation after 96 hrs by sulforhodamine B assay; format: functional, cell-based
A2780 [20] = assay: Induction of apoptosis in human A2780 cells assessed as necrotic cells at 10 uM after 48 hrs by Annexin V/propidium iodide staining based flow cytometry relative to control; format: functional; procedure, shortened: as §2
A2780 [21] = assay: Induction of apoptosis in human A2780 cells assessed as apoptotic cells at 10 uM after 48 hrs by Annexin V/propidium iodide staining based flow cytometry relative to control; format: functional; procedure, shortened: as §2
A2780 [22] = assay: Induction of apoptosis in human A2780 cells assessed as viable cells at 10 uM after 48 hrs by Annexin V/propidium iodide staining based flow cytometry relative to control; format: functional; conditions: A2780, 48 h, read-out: Activity; procedure, shortened: as §2
A2780 [23] = assay: Induction of apoptosis in human A2780 cells assessed as secondary necrotic cells at 10 uM after 48 hrs by Annexin V/propidium iodide staining based flow cytometry relative to control; format: functional; procedure, shortened: as §2

CC(=O)O[C@H]1C[C@]2(C)[C@H]3CC=C4[C@@H]5CC(C)(C)CC[C@]5(NC(=O)Nc5ccccc5)CC[C@@]4(C)[C@]3(C)CC[C@H]2C(C)(C)[C@H]1OC(C)=O
Activity (A2780 [1]): Active | EC50 (MCF7): 2.8 µM | Activity (A2780 [2]): Active | Activity (A2780 [3]): Active | EC50 (NIH3T3): > 120 µM | EC50 (HT-29): 2.3 µM | Activity (A2780 [4]): Active | EC50 (SW-1736): 2.8 µM | EC50 (518A2): 1.2 µM | Activity (A2780 [5]): -1% | Activity (A2780 [6]): Active | Activity (A2780 [7]): Active | change in viable cells vs control (%) at 10 µM (A2780 [8]): -43% | Activity (A2780 [9]): 11% | Activity (A2780 [10]): 33% | Activity (A2780 [11]): inactive | EC50 (A2780 [12]): 0.9 µM | EC50 (A549): 4.4 µM

COCCO[C@@H]1C[C@]2(C)[C@H]3CC=C4[C@@H]5CC(C)(C)CC[C@]5(C(=O)NCc5ccccc5)CC[C@@]4(C)[C@]3(C)CC[C@H]2C(C)(C)[C@H]1OCCOC
selectivity ratio [13]: 5 | EC50 (MCF7): 6.8 µM | Ratio EC50 [14]: 5 | EC50 (NIH3T3): 15.5 µM | EC50 (HT-29): 4.9 µM | selectivity ratio [15]: 5 | Ratio EC50 [16]: 5 | EC50 (SW-1736): 4.6 µM | EC50 (518A2): 3.5 µM | selectivity ratio [17]: 5 | Ratio EC50 [18]: 5 | selectivity ratio [19]: 5 | EC50 (A2780 [12]): 2.7 µM | EC50 (A549): 4.9 µM

COCO[C@@H]1C[C@]2(C)[C@H]3CC=C4[C@@H]5CC(C)(C)CC[C@]5(C(=O)NCc5ccccc5)CC[C@@]4(C)[C@]3(C)CC[C@H]2C(C)(C)[C@H]1O
selectivity ratio [13]: 5 | EC50 (MCF7): 5.5 µM | EC50 (NIH3T3): 16.5 µM | EC50 (HT-29): 5.2 µM | selectivity ratio [15]: 5 | EC50 (SW-1736): 5.4 µM | EC50 (518A2): 3.2 µM | selectivity ratio [17]: 5 | selectivity ratio [19]: 5 | EC50 (A549): 12.8 µM | EC50 (FaDu): 3.3 µM

CC(=O)O[C@@H]1[C@H](OC(C)=O)C[C@]2(C)[C@H]3CC=C4[C@@H]5CC(C)(C)CC[C@]5(C(=O)NCc5ccccc5)CC[C@@]4(C)[C@]3(C)CC[C@H]2C1(C)C
Activity (A2780 [1]): Active | EC50 (MCF7): 7.8 µM | Activity (A2780 [2]): Active | Activity (A2780 [20]): -1% | Activity (A2780 [3]): Active | Activity (A2780 [21]): 45% | viability at 10 µM (A2780 [22]): -65% | EC50 (NIH3T3): 11.4 µM | EC50 (HT-29): 7.7 µM | Activity (A2780 [23]): 20% | Activity (A2780 [4]): Active | EC50 (SW-1736): 20.7 µM | EC50 (518A2): 5.7 µM | Activity (A2780 [5]): 1% | Activity (A2780 [6]): Active | Activity (A2780 [7]): Active | change in viable cells vs control (%) at 10 µM (A2780 [8]): -16% | Activity (A2780 [9]): 10% | Activity (A2780 [10]): 5% | EC50 (A2780 [12]): 1.9 µM | EC50 (A549): 15.6 µM | EC50 (FaDu): 5.5 µM

CC(=O)O[C@H]1C[C@]2(C)[C@H]3CC=C4[C@@H]5CC(C)(C)CC[C@]5(C(=O)NCc5ccccc5)CC[C@@]4(C)[C@]3(C)CC[C@H]2C(C)(C)[C@@H]1OC(C)=O
Activity (A2780 [1]): Active | EC50 (MCF7): 7.6 µM | Activity (A2780 [2]): Active | Activity (A2780 [20]): 0% | Activity (A2780 [3]): Active | Activity (A2780 [21]): 45% | viability at 10 µM (A2780 [22]): -75% | EC50 (NIH3T3): 7.7 µM | EC50 (HT-29): 5.2 µM | Activity (A2780 [23]): 29% | Activity (A2780 [4]): Active | EC50 (SW-1736): 5.2 µM | EC50 (518A2): 2.3 µM | Activity (A2780 [5]): 1% | Activity (A2780 [6]): Active | Activity (A2780 [7]): Active | change in viable cells vs control (%) at 10 µM (A2780 [8]): -12% | Activity (A2780 [9]): 9% | Activity (A2780 [10]): 4% | EC50 (A2780 [12]): 1.1 µM | EC50 (A549): 8.8 µM | EC50 (FaDu): 3.3 µM

CC(=O)O[C@H]1C[C@]2(C)[C@H]3CC=C4[C@@H]5CC(C)(C)CC[C@]5(C(=O)NCc5ccccc5)CC[C@@]4(C)[C@]3(C)CC[C@H]2C(C)(C)[C@H]1OC(C)=O
Activity (A2780 [1]): Active | EC50 (MCF7): 3.5 µM | Activity (A2780 [2]): Active | Activity (A2780 [20]): 1% | Activity (A2780 [3]): Active | Activity (A2780 [21]): 55% | viability at 10 µM (A2780 [22]): -79% | EC50 (NIH3T3): 9.4 µM | EC50 (HT-29): 3.7 µM | Activity (A2780 [23]): 23% | Activity (A2780 [4]): Active | EC50 (SW-1736): 3.4 µM | EC50 (518A2): 0.9 µM | Activity (A2780 [5]): -1% | Activity (A2780 [6]): Active | Activity (A2780 [7]): Active | change in viable cells vs control (%) at 10 µM (A2780 [8]): -11% | Activity (A2780 [9]): 6% | Activity (A2780 [10]): 5% | EC50 (A2780 [12]): 0.5 µM | EC50 (A549): 5.6 µM | EC50 (FaDu): 2 µM
